Several values for one entry are separate records, joined by “and”; a condition that tells them apart may be missing. Equal values may be shown once.
System: Fibroblast
Assay: Multiplex assay against human fibroblast
Type: toxicity, cell-based
Outline: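 Four dyes were applied at seeding to live cells: Hoechst33342, BioTracker Green Microtubule Cytoskeleton Dye, MitoTracker Red and Annexin V Alexa Fluor 680. Imaging after compound addition used a CQ1 microscope at 37°C and 5% CO2. CellPathfinder machine-learning gating then sorted cells into Hoechst high-intensity objects or normal cells, normal cells into healthy, pyknosed or fragmented nuclei, and pyknosed cells into mitotic or apoptotic, with tubulin, mitochondrial-mass and membrane-permeability phenotypes given as per cents of healthy-nucleus cells.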

[1] = 12 h, 1 µM, compound concentration 1 uM
[2] = 12 h, 10 µM, compound concentration 10 uM
[3] = 24 h, 1 µM, compound concentration 1 uM
[4] = 24 h, 10 µM, compound concentration 10 uM
[5] = 48 h, 1 µM, compound concentration 1 uM
[6] = 48 h, 10 µM, compound concentration 10 uM

## COCCn1c(C)c(C)s/c1=N\C(=O)C1C(C)(C)C1(C)C
[1]
  Population Apoptotic (%): 43% and 40%
  Population Fragmented Nuclei (%): 18% and 22%
  Population Healthy Nuclei (%): 69% and 57%
  Population Hoechst High Intensity Objects (%): 0% and 4%
  Population Membrane Permeable-Phenotype (%): 0% and 1%
  Population Mitochondria Different-Phenotype (%): 7% and 5%
  Population Mitotic Cells (%): 56% and 60%
  Population Normal (%): 99% and 95%
  Population Pyknosed Nuclei (%): 11% and 19%
  Population Tubulin-Different-Phenotype (%): 34% and 32%
  Total Cell Count: 136 and 133
[2]
  Population Apoptotic (%): 64% and 37%
  Population Fragmented Nuclei (%): 19% and 38%
  Population Healthy Nuclei (%): 59% and 40%
  Population Hoechst High Intensity Objects (%): 2% and 6%
  Population Mitochondria Different-Phenotype (%): 14% and 8%
  Population Mitotic Cells (%): 35% and 62%
  Population Normal (%): 97% and 93%
  Population Pyknosed Nuclei (%): 20% and 21%
  Population Tubulin-Different-Phenotype (%): 56% and 64%
  Total Cell Count: 167 and 120
[3]
  Population Apoptotic (%): 64% and 54%
  Population Fragmented Nuclei (%): 15% and 28%
  Population Healthy Nuclei (%): 72% and 54%
  Population Hoechst High Intensity Objects (%): 2% and 3%
  Population Membrane Permeable-Phenotype (%): 1% and 5%
  Population Mitochondria Different-Phenotype (%): 5%
  Population Mitotic Cells (%): 35% and 45%
  Population Normal (%): 97% and 96%
  Population Pyknosed Nuclei (%): 11% and 17%
  Population Tubulin-Different-Phenotype (%): 38% and 37%
  Total Cell Count: 122 and 132
[4]
  Population Apoptotic (%): 68% and 33%
  Population Fragmented Nuclei (%): 20% and 40%
  Population Healthy Nuclei (%): 59% and 36%
  Population Hoechst High Intensity Objects (%): 4% and 3%
  Population Membrane Permeable-Phenotype (%): 0% and 11%
  Population Mitochondria Different-Phenotype (%): 15% and 19%
  Population Mitotic Cells (%): 31% and 66%
  Population Normal (%): 95% and 96%
  Population Pyknosed Nuclei (%): 19% and 23%
  Population Tubulin-Different-Phenotype (%): 61% and 66%
  Total Cell Count: 154 and 120
[5]
  Population Apoptotic (%): 60%
  Population Fragmented Nuclei (%): 23% and 31%
  Population Healthy Nuclei (%): 63% and 56%
  Population Hoechst High Intensity Objects (%): 4% and 7%
  Population Membrane Permeable-Phenotype (%): 0% and 2%
  Population Mitochondria Different-Phenotype (%): 4%
  Population Mitotic Cells (%): 40%
  Population Normal (%): 95% and 92%
  Population Pyknosed Nuclei (%): 12% and 11%
  Population Tubulin-Different-Phenotype (%): 43% and 45%
  Total Cell Count: 123 and 140
[6]
  Population Apoptotic (%): 75% and 58%
  Population Fragmented Nuclei (%): 23% and 49%
  Population Healthy Nuclei (%): 56% and 34%
  Population Hoechst High Intensity Objects (%): 7% and 8%
  Population Membrane Permeable-Phenotype (%): 0% and 14%
  Population Mitochondria Different-Phenotype (%): 22% and 11%
  Population Mitotic Cells (%): 25% and 41%
  Population Normal (%): 92% and 91%
  Population Pyknosed Nuclei (%): 20% and 16%
  Population Tubulin-Different-Phenotype (%): 67% and 65%
  Total Cell Count: 151 and 111
